# Legend:
# MOLT-4 = experiment: In vitro inhibitory activity against acute lymphoblastic leukemia (MOLT4) cell line.; assay type: functional, cell-based; conditions: Homo sapiens
# How it was run: (§1)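 MCF7 (trypsinized monolayer) or MOLT4 (suspension) cells in RPMI 1640 with 10% FCS, plated at 1.0 × 10^5 cells/mL and allowed 24 h recovery. Then 6 days continuous drug exposure, 0.15–40 µM, triplicate wells. Propidium iodide fluorescence read (ex 530/em 620) before and after freeze-kill; viable cells = FU2 − FU1; %T/C; IC50 as mean ± SD, n = 3.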
# MCF7 = experiment: In vitro inhibitory activity against mammary carcinoma (MCF-7) cell line.; assay type: functional, cell-based; conditions: Homo sapiens; how it was run: as §1
# Homo sapiens [1] = organism: Homo sapiens; experiment: Alkylating activity of compound remaining after 24 hours of incubation with 10% human blood serum; assay type: functional
# [2] = Time required to reduce the alkylating activity of 10% human blood serum from its initial value by 50%.; assay type: ADME, Plasma
# Homo sapiens [3] = organism: Homo sapiens; experiment: Alkylating activity of compound remaining after 48 hours of incubation with 10% human blood serum; assay type: functional
# Homo sapiens [4] = organism: Homo sapiens; experiment: Alkylating activity of compound remaining after 96 hours of incubation with 10% human blood serum; assay type: functional
SMILES,IC50 (MOLT-4),IC50 (MCF7),Activity (Homo sapiens [1]),half-life [2],Activity (Homo sapiens [3]),Activity (Homo sapiens [4])
O=C(O)CCCc1ccc(N(CCCl)CCCl)cc1 [CHLORAMBUCIL],6.3 µM,24.6 µM,12.2%,4.5 h,6.6%,
O=C(CCCc1ccc(N(CCCl)CCCl)cc1)OCCN1C(=O)C=CC1=O,7.8 µM,,20.9%,3.1 h,13.8%,11%
O=C(CCCc1ccc(N(CCCl)CCCl)cc1)Oc1cccc(N2C(=O)C=CC2=O)c1,15.3 µM,,22.3%,4.3 h,15.2%,12.1%
C/C(=N\NC(=O)CCCc1ccc(N(CCCl)CCCl)cc1)c1cccc(N2C(=O)C=CC2=O)c1,3.3 µM,,22.9%,4.5 h,13.7%,10.9%
O=C(CCCc1ccc(N(CCCl)CCCl)cc1)N/N=C/c1cccc(N2C(=O)C=CC2=O)c1,7.5 µM,35.5 µM,24.1%,5.9 h,14.5%,13.4%
O=C(CCCc1ccc(N(CCCl)CCCl)cc1)N/N=C/CN1C(=O)C=CC1=O,0.35 µM,6.8 µM,25%,4 h,19.5%,15.2%
